Published values of several laboratories.
LATS2: Serine/threonine-protein kinase LATS2 (LATS2, Homo sapiens, UniProt Q9NRM7)
AKR1B1: Aldo-keto reductase family 1 member B1 (AKR1B1, Homo sapiens, UniProt P15121)
LCK: Tyrosine-protein kinase Lck (LCK, Homo sapiens, UniProt P06239)

For `Nc1cnccc1Nc1ccc(Cl)c(Cl)c1`, the IC50 was greater than 100000 nM (Endonuclease 8-like 1 (NEIL1, Homo sapiens, UniProt Q96FI4); enzyme activity; inhibitor).
The IC50 of `OC1(c2ccc(-c3ccnc4[nH]cc(F)c34)cc2)CCCNCC1` (stereo not drawn) is reported as 12 nM (LATS2; enzyme activity; inhibitor; radiometric).
`COc1cc(/C=N/NC(=S)NN=Cc2scnc2C)ccc1Oc1ccnc2cc(Cl)ccc12` has an IC50 of 17800 nM (AKR1B1; enzyme activity; inhibitor; absorbance).
`O=C(Nc1c[nH]nc1-c1nc2cc(CN3CCOCC3)ccc2[nH]1)NC1CC1` has an IC50 of 114 nM (LATS2; enzyme activity; inhibitor; radiometric).
With `COc1cc(/C=N/NC(=S)N/N=C/c2ccc(C=O)cc2)ccc1Oc1ccnc2cc(Cl)ccc12` the IC50 was 12900 nM (AKR1B1; enzyme activity; inhibitor; absorbance).
For `C=CC(=O)N1CCN(c2nc(=O)n(-c3c(C)ccnc3C(C)C)c3nc(-c4c(O)cccc4F)c(F)cc23)[C@@H](C)C1`, the IC50 was 87.1 nM (GTPase HRas (HRAS, Homo sapiens, UniProt P01112, C181S/C184S/C186S/G12C); enzyme activity; inhibitor).
With `OC1(c2ccc(-c3ccnc4[nH]cc(F)c34)cc2)CCCNC1` (stereo not drawn) the IC50 was 10 nM (LATS2; enzyme activity; inhibitor; radiometric).
`Cc1cc2c(cc1C)N[C@H](c1ccccc1)[C@@H](O)C(=O)N2` gave an IC50 of 343 nM (Tyrosine-protein kinase JAK2 (JAK2, Homo sapiens, UniProt O60674); enzyme activity; inhibitor; ELISA).
`COc1c(Cl)cccc1Nc1c(-c2ccncc2OC[C@@H]2COCCO2)[nH]c2c1C(=O)NCC2` gave an IC50 of 1120 nM (LCK; enzyme activity; inhibitor; TR-FRET).
With `COc1cc(/C=N/NC(=S)N/N=C/c2ccc(Br)cc2)ccc1Oc1ccnc2cc(Cl)ccc12` the IC50 was 8820 nM (AKR1B1; enzyme activity; inhibitor; absorbance).
`Cc1cc(-c2ccnc3[nH]cc(F)c23)cc(F)c1[C@@]1(O)[C@H](C)CN(C(=O)CN)C[C@@H]1C` gave an IC50 of 5.1 nM (LATS2; target engagement in cells; BRET).
`O=C(O[C@@H]1[C@@H](O)[C@H](Oc2cc(O)c3c(c2)O[C@H](c2ccccc2)CC3=O)O[C@@H]2COC(=O)c3cc(O)c(O)c(O)c3-c3c(cc(O)c(O)c3O)C(=O)O[C@@H]12)c1cc(O)c(O)c(O)c1` has an IC50 of 3900 nM (Thioredoxin domain-containing protein 5 (TXNDC5, Homo sapiens, UniProt Q8NBS9); enzyme activity; inhibitor; fluorescence).
With `Cc1cc(-c2cc(O)ccc2Cl)cc2nnc(Nc3ccc(OCCN4CCCC4)cc3)nc12` the IC50 was 0.292 nM (LCK; cell-free assay).
For `COc1cc(/C=N/NC(=S)NN=Cc2ccc([N+](=O)[O-])o2)ccc1Oc1ccnc2cc(Cl)ccc12`, the IC50 was 7850 nM (AKR1B1; enzyme activity; inhibitor; absorbance).
With `O=C(NC1CCC2(CCCC2)CC1)c1ccc(-c2ccccc2)cc1` the IC50 was 106 nM (Transient receptor potential cation channel subfamily M member 8 (TRPM8, Homo sapiens, UniProt Q7Z2W7); ion current; patch clamp).
